Sampled rows, rich in hits. Any-hit rate of the full collection: about 27%.
CYP2C19 act – cytochrome P450 2C19 (human) activation; P33261; 96,000 tested, under 10 active; activation factor at 5 µM; recombinant CYP2C19, luciferin-H EGE luminescence; hits give high values; 0 = fully inhibited enzyme, 1 = untreated enzyme;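 active means activation factor of at least 2 at 5 µM in the primary screen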;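 further: 0 = wells with 2.5 mM tranylcypromine and 1 = vehicle-only wells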
CYP2C19 inhib – blocks human cytochrome P450 2C19 | CYP2C19 Supersomes, luciferin-H EGE luminescence, 30 min | inhibition, % at 5 µM | 96,000 tested, 21% active | AID 778;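 active means CYP2C19 inhibition above a set limit at 5 µM in the primary screen, cut at about 50% in these data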;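 further: plate controls were negative control wells for no effect and 2.5 mM tranylcypromine positive control for full effect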
Rev-RRE block – inhibitors of HIV-1 Rev-RRE RNA interaction; P05866; 97,000 tested, 0.79% active; Rev peptide-RRE RNA binding, FRET; inhibition, % at 8 µM;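 active means inhibition above the screen-wide mean plus 3 SD, cut at about 35% in these data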;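 further: 0% = median DMSO wells and 100% = median Neomycin B control wells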
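Test system: labelled RRE RNA duplex and labelled Rev peptide. Times: 5 min compound–RNA preincubation, then 15 min with peptide, 25 °C. Doses: single-dose 8 µM. Measured by: FRET, excitation 480 nm, emission 540 nm donor and 671 nm acceptor. Measure: % inhibition of FRET ratio versus controls.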
Cav32 inh – blocks human Cav3.2 T-type calcium channel; O95180; Cav3.2-expressing cells, Fluo-4 calcium fluorescence FDSS; hits give low values; B-score at 10 µM; 100,000 tested, 4% active;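 active means single-dose well whose peak fluorescence ratio is a statistical outlier from its plate by either plate-standardised score or position-corrected B-score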
CYP2C9 activ – activators of human CYP2C9; 96,000 tested, 1.4% active; AID 1024; activation factor at 5 µM; recombinant CYP2C9, luciferin-H conversion, luminescence; hits give high values; factor 1 = untreated enzyme, 0 = blocked;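 active means activation factor of 2 or more for CYP2C9 at a 5 µM dose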;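 further: 0 = sulfaphenazole-blocked wells and 1 = vehicle-only wells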
CYP2C9 inh – inhibitors of human CYP2C9; CYP2C9 Supersomes, luciferin-H conversion, luminescence; inhibition, % at 5 µM; 96,000 tested, 20% active;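 active means blocking of liver enzyme CYP2C9 beyond about 50% at 5 µM, limit read from the data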
Active calls of the source: *.

For O=C(O)CCC1OC(=O)C(O)=C1c1ccccc1 (configuration not stated) the results were Cav32 inh 0.14.
Screening CC(C)OC(=O)CSc1nnc(-c2ccc(Cl)cc2Cl)n1N returned CYP2C19 act 0.3, CYP2C19 inhib 65*, Rev-RRE block 4, Cav32 inh -0.22, CYP2C9 activ 0.4 and CYP2C9 inh 59*.
`COc1ccc(S(=O)(=O)NCCc2ccccc2)cc1` gave CYP2C19 act 0, CYP2C19 inhib 95*, Rev-RRE block -8, Cav32 inh -0.57, CYP2C9 activ 0.8 and CYP2C9 inh 22.
For Cc1ccc2c(c1)cc(CN(Cc1ccco1)S(=O)(=O)c1ccccc1)c1nnnn12 the results were CYP2C19 act 0.9, CYP2C19 inhib 11, Rev-RRE block 1, Cav32 inh 0.019, CYP2C9 activ 0.9 and CYP2C9 inh 11.
For COc1ccc(OC)c(NC2c3ncccc3C(=O)N2Cc2ccco2)c1 (configuration not stated) the results were CYP2C19 act 0.7, CYP2C19 inhib 29, Rev-RRE block -2, Cav32 inh -1.4, CYP2C9 activ 0.7 and CYP2C9 inh 27.
Screening COc1ccc(-c2noc(CCCc3ccccc3)n2)cc1OC returned CYP2C19 act 0.2, CYP2C19 inhib 80*, Rev-RRE block 10, Cav32 inh -0.49, CYP2C9 activ 0.4 and CYP2C9 inh 61*.
Cc1[nH]c2ccccc2c1-c1nc2ccccc2[nH]1 was read as CYP2C19 act 0.6, CYP2C19 inhib 39, Cav32 inh -0.072, CYP2C9 activ 0.3 and CYP2C9 inh 68*.
CCN(CC)S(=O)(=O)c1ccc(Cl)c(C(=O)N2CCc3ccccc32)c1 was read as CYP2C19 act 0.8, CYP2C19 inhib 24, Rev-RRE block 12, Cav32 inh -2.4, CYP2C9 activ 0.9 and CYP2C9 inh 12.
O=C1/C(=C/Nc2ccc3c(c2)OCO3)CCc2ccccc21 was read as CYP2C19 act 0.6, CYP2C19 inhib 44, Rev-RRE block 46*, Cav32 inh -2.5, CYP2C9 activ 0.5 and CYP2C9 inh 48.
Screening O=C(NC1CCCCC1)C1CCN(S(=O)(=O)c2cccc3cccnc23)CC1 returned CYP2C19 act 0.4, CYP2C19 inhib 55*, Rev-RRE block 3, Cav32 inh 0.13, CYP2C9 activ 3.4* and CYP2C9 inh -242.
CCCCCn1c(SCCN2CCOCC2)nc2c1c(=O)[nH]c(=O)n2C was read as CYP2C19 act 1, CYP2C19 inhib -4, Rev-RRE block 6, Cav32 inh 0.63, CYP2C9 activ 0.7 and CYP2C9 inh 35.
For O=C(NCCCN1CCOCC1)[C@@H]1CSC2c3ccccc3C(=O)N21 (some centres not stated) the results were CYP2C19 act 1.1, CYP2C19 inhib -6, Rev-RRE block 1, Cav32 inh -0.27, CYP2C9 activ 1.2 and CYP2C9 inh -18.
O=C(c1cc(N2CCCCC2)nc2ccccc12)N1CCOCC1 was read as CYP2C19 act 1, CYP2C19 inhib 0, Rev-RRE block 3, Cav32 inh -0.02, CYP2C9 activ 0.9 and CYP2C9 inh 9.
Screening Cc1ccc(/C=C2\Sc3ccccc3C2=O)s1 returned CYP2C19 act 0.1, CYP2C19 inhib 94*, Rev-RRE block 30, Cav32 inh -0.061, CYP2C9 activ 0.3 and CYP2C9 inh 75*.
Screening COC(=O)c1ccccc1NC(=O)CSc1ccccc1 returned CYP2C19 act 0, CYP2C19 inhib 95*, CYP2C9 activ 1.3 and CYP2C9 inh -28.
For COc1ccc(-c2cc(NCc3ccccn3)n3ncnc3n2)cc1 the results were CYP2C19 act 0.9, CYP2C19 inhib 8, CYP2C9 activ 0.9 and CYP2C9 inh 8.
For COc1cc2[nH]c(=S)n(C3CCCC3)c(=O)c2cc1OC the results were CYP2C19 act 0.9, CYP2C19 inhib 14, Cav32 inh 1.4, CYP2C9 activ 0.8 and CYP2C9 inh 21.
`Cc1ccc(C(=O)CSc2nnc(-c3c[nH]c4ccccc34)o2)cc1` gave CYP2C19 act 0.6, CYP2C19 inhib 38, Rev-RRE block 12, Cav32 inh 1.2, CYP2C9 activ 0.5 and CYP2C9 inh 53*.
For CCC(C)[C@H](N)c1nnc(SCc2cccc(F)c2)o1 (some centres not stated) the results were CYP2C19 act 0.4, CYP2C19 inhib 62*, Rev-RRE block 6, Cav32 inh -0.97, CYP2C9 activ 1.1 and CYP2C9 inh -6.
Screening O=c1c(C(c2ccccc2)c2c(O)sc3ccccc3c2=O)c(O)sc2ccccc12 returned CYP2C19 act 1, CYP2C19 inhib 1, Rev-RRE block 6, CYP2C9 activ 0.1 and CYP2C9 inh 95*.
`C=CCNCCCCOc1c(Cl)cc(C)cc1Br` gave CYP2C19 act 0.4, CYP2C19 inhib 57*, Rev-RRE block -6, Cav32 inh 0.33, CYP2C9 activ 1.1 and CYP2C9 inh -10.
Screening O=c1c2nnn(Cc3ccccc3)c2ncn1-c1ccccc1 returned CYP2C19 act 1, CYP2C19 inhib -1, Rev-RRE block 9, Cav32 inh 0.25, CYP2C9 activ 1.4 and CYP2C9 inh -38.
`CC1(C)Oc2ccc3ccc(=O)oc3c2/C(=C/NC2CCCCC2)C1=O` gave Rev-RRE block 0 and Cav32 inh -3.9.
Screening Cn1c(=O)c2c(nc(CN3CCOCC3)n2CCCO)n(C)c1=O returned CYP2C19 act 1.1, CYP2C19 inhib -6, Cav32 inh -0.76, CYP2C9 activ 1 and CYP2C9 inh 4.
Screening N#Cc1nc(-c2ccco2)oc1N1CCN(c2cccc(Cl)c2)CC1 returned CYP2C19 act 0.2, CYP2C19 inhib 76*, Rev-RRE block 10, Cav32 inh -2.9, CYP2C9 activ 0.3 and CYP2C9 inh 69*.
`Cc1ccccc1-n1nnnc1SC1CCOC1=O` (configuration not stated) gave CYP2C19 act 0.4, CYP2C19 inhib 59*, Cav32 inh 0.76, CYP2C9 activ 2.2* and CYP2C9 inh -120.
Screening O=C(CCCCn1c(=O)c2ccccc2n(CC(=O)Nc2ccccc2)c1=O)NCc1ccco1 returned CYP2C19 act 1, CYP2C19 inhib -3, Rev-RRE block 2, CYP2C9 activ 0.5 and CYP2C9 inh 46.
For COc1cc(CO)cc(Br)c1OCc1cccnc1 the results were CYP2C19 act 0.2, CYP2C19 inhib 80*, Cav32 inh 0.52, CYP2C9 activ 2.1* and CYP2C9 inh -109.
Screening O=C(Nc1nc(-c2ccc(Cl)s2)cs1)c1cccs1 returned CYP2C19 act 0.5, CYP2C19 inhib 54*, Cav32 inh -2.6, CYP2C9 activ 0.1 and CYP2C9 inh 85*.
For CCCCCCC(=O)N1C/C=C\C(c2ccc(OC)cc2)N(Cc2ccc(F)cc2)C(=O)[C@H]1Cc1ccccc1 (some centres not stated) the results were Cav32 inh -0.2.
`Cc1ccc(S(=O)(=O)N2Cc3ccccc3CC2C(=O)Nc2ccc3c(c2)OCO3)cc1` (configuration not stated) gave CYP2C19 act 0, CYP2C19 inhib 98*, Rev-RRE block 1, Cav32 inh -4.5*, CYP2C9 activ 0 and CYP2C9 inh 97*.

Screens as filed in PubChem.
